Laboratory results published in ChEMBL document CHEMBL4257575, “Discovery of Novel Flavonoid Dimers To Reverse Multidrug Resistance Protein 1 (MRP1, ABCC1) Mediated Drug Resistance in Cancers Using a High Throughput Platform with "Click Chemistry"” (J Med Chem, 2018).

Molecular target: Multidrug resistance-associated protein 1 (Homo sapiens, UniProt P33527)
Assay: Inhibition of MRP1 in human 2008/MRP1 cells assessed as potentiation of doxorubicin-induced cytotoxicity by measuring cell survival at 2 uM after 5 days by MTS assay relative to control
Format: cell-based
Conditions: 120 h
In short: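 2008/MRP1 cells (retroviral human MRP1 transfectant; RPMI 1640, 10% FBS) at 4,000 per well, with 100 nM doxorubicin plus crude, unpurified click products in DMSO: 2 µM in the primary screen, 1 µM in the secondary. Incubated 5 days at 37 °C. MTS/PMS added for 2 h at 37 °C, absorbance read at 490 nm. % survival is relative to wells without DOX or product. Run in triplicate, at least three experiments.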

Chain of Multidrug resistance-associated protein 1 (P33527 whole entry): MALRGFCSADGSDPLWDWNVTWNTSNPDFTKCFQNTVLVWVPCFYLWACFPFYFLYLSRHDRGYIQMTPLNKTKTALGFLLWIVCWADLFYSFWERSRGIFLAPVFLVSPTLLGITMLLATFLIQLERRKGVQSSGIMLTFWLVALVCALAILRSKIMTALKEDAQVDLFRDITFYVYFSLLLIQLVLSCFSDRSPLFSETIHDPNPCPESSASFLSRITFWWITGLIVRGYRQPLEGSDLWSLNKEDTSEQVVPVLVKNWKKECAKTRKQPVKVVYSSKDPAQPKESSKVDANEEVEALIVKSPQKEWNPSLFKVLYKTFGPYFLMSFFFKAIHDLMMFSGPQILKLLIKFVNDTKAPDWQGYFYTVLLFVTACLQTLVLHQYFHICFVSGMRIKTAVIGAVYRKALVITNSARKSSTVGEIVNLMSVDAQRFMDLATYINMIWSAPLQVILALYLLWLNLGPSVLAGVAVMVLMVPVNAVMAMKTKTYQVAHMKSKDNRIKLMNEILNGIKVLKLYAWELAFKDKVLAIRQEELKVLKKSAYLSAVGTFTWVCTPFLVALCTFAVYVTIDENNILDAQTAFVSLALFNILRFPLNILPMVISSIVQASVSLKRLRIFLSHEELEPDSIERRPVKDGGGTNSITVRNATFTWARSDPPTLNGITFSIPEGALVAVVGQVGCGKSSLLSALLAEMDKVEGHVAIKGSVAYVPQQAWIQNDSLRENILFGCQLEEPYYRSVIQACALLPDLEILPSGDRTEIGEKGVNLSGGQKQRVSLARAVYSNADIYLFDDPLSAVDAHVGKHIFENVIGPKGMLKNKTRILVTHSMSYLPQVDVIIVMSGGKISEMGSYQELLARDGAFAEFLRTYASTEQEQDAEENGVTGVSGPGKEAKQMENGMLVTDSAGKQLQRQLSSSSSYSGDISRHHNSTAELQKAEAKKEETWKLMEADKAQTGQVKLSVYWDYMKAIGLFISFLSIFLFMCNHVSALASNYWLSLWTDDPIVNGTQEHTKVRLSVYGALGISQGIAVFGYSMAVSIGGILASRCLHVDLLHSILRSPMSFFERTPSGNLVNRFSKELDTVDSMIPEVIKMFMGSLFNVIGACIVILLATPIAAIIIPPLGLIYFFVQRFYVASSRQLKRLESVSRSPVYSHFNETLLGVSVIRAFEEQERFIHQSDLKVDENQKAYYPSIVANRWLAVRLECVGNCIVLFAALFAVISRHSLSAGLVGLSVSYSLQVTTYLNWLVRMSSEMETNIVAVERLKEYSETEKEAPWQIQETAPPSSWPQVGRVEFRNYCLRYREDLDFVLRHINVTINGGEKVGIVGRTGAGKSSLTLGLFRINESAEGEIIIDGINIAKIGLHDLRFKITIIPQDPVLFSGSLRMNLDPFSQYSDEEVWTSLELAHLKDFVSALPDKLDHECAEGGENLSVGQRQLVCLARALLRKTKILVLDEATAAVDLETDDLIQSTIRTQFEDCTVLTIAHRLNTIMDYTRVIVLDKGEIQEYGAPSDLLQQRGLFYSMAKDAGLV

Going from `C#CCCCOc1ccc(-c2nc3ccccc3c(=O)[nH]2)cc1` to `C#CCCCCOc1ccc(/C=C/C(=O)c2ccccc2O)cc1`, the Survival rises from 86% to 102%.

Compared with `O=c1[nH]c(-c2ccc(OCCCc3cn(CCOCCOc4ccc(-c5cc(=O)c6cc(F)ccc6o5)cc4)nn3)cc2)nc2ccccc12`, `O=c1cc(-c2ccc(OCCOCCn3cc(CCCOc4ccc(-c5cc(=O)c6cc(F)ccc6o5)cc4)nn3)cc2)oc2ccccc12` is higher in Survival: 76% for the first, 93% for the second.

Compared with `O=c1cc(-c2ccc(OCCOCCn3cc(CN4CCN(Cc5cn(CCOCCOc6ccc(-c7cc(=O)c8cc(F)ccc8o7)cc6)nn5)CC4)nn3)cc2)oc2ccc(F)cc12`, `O=c1cc(-c2ccc(OCCOCCn3cc(CN4CCN(Cc5cn(CCOCCOc6ccc(-c7cc(=O)c8ccccc8o7)cc6)nn5)CC4)nn3)cc2)oc2ccccc12` is higher in Survival: 86% for the first, 116% for the second.

Going from `O=C(/C=C/c1ccc(OCCCCc2cn(CCOCCOCCOc3ccc(-c4cc(=O)c5ccccc5o4)cc3)nn2)cc1)c1ccc(F)cc1O` to `O=C(/C=C/c1ccc(OCCCCc2cn(CCOCCOCCOc3ccc4c(=O)cc(-c5ccccc5)oc4c3)nn2)cc1)c1ccc(F)cc1O`, the Survival rises from 55% to 67%.

Going from `COc1cccc(COc2c(-c3ccc(OCCCCc4cn(CCOCCOCCOc5ccc(-c6cc(=O)c7cc(F)ccc7o6)cc5)nn4)cc3)oc3ccccc3c2=O)c1` to `O=c1cc(-c2ccc(OCCCc3cn(CCOCCOCCOc4ccc(-c5oc6ccccc6c(=O)c5OCc5ccccc5)cc4)nn3)cc2)oc2ccc(F)cc12`, the Survival rises from 60% to 75%.

First: O=c1[nH]c(-c2ccc(OCCCc3cn(CCOCCOCCOc4ccc5c(=O)cc(-c6ccccc6)oc5c4)nn3)cc2)nc2ccccc12
Second: O=c1cc(-c2ccc(OCCOCCOCCn3cc(CCCCOc4ccc5c(=O)cc(-c6ccccc6)oc5c4)nn3)cc2)oc2ccccc12
The Survival of the first is higher: 60% for the first, 57% for the second.

Compared with `C#Cc1ccc(C#C)cc1`, `C#CCCCCOc1ccc(/C=C/C(=O)c2ccc(C)cc2O)cc1` is higher in Survival: 86% for the first, 100% for the second.

Compared with `O=c1[nH]c(-c2ccc(OCCCc3cn(CCOCCOc4cccc(-c5oc6ccccc6c(=O)c5OCc5ccccc5)c4)nn3)cc2)nc2ccccc12`, `Cc1ccc2oc(-c3ccc(OCCCCc4cn(CCOCCOc5cccc(-c6oc7ccccc7c(=O)c6OCc6ccccc6)c5)nn4)cc3)cc(=O)c2c1` is lower in Survival: 67% for the first, 55% for the second.

Going from `Cc1ccc(O)c(C(=O)/C=C/c2ccc(OCCCCc3cn(CCOCCOCCOc4ccc(-c5cc(=O)c6cc(F)ccc6o5)cc4)nn3)cc2)c1` to `O=C(/C=C/c1ccc(OCCCCc2cn(CCOCCOCCOc3ccc(-c4cc(=O)c5ccccc5o4)cc3)nn2)cc1)c1ccccc1O`, the Survival falls from 72% to 65%.

Going from `COCOc1cc(OCc2ccccc2)c2c(=O)cc(-c3ccc(OCCCc4cn(CCOCCOCCOc5ccc(-c6oc7ccccc7c(=O)c6OCc6ccccc6)cc5)nn4)cc3)oc2c1` to `COCOc1cc(OCc2ccccc2)c2c(=O)cc(-c3ccc(OCCCc4cn(CCOCCOc5ccc(-c6oc7ccccc7c(=O)c6OCc6cccc(OC)c6)cc5)nn4)cc3)oc2c1`, the Survival falls from 89% to 79%.

First: CCc1ccc(O)c(C(=O)/C=C/c2ccc(OCCCCc3cn(CCOCCOc4ccc(-c5oc6ccccc6c(=O)c5OCc5cccc(OC)c5)cc4)nn3)cc2)c1
Second: COc1cccc(COc2c(-c3ccc(OCCOCCn4cc(CCCCOc5ccc(/C=C/C(=O)c6ccc(C)cc6O)cc5)nn4)cc3)oc3ccccc3c2=O)c1
The Survival of the first is lower: 76% for the first, 78% for the second.

First: COc1cccc(COc2c(-c3ccc(OCCCCc4cn(CCOCCOc5ccc(-c6oc7ccccc7c(=O)c6OCc6cccc(OC)c6)cc5)nn4)cc3)oc3ccccc3c2=O)c1
Second: Cc1ccc2oc(-c3ccc(OCCCCc4cn(CCOCCOc5ccc(-c6oc7ccccc7c(=O)c6OCc6ccccc6)cc5)nn4)cc3)cc(=O)c2c1
The Survival of the first is lower: 57% for the first, 73% for the second.

Going from `O=c1cc(-c2ccccc2)oc2cc(OCCOCc3cn(CCOCCOCCOc4ccc(-c5cc(=O)c6cc(F)ccc6o5)cc4)nn3)ccc12` to `O=c1cc(-c2ccccc2)oc2cc(OCCCCc3cn(CCOCCOc4ccc(-c5cc(=O)c6cc(F)ccc6o5)cc4)nn3)ccc12`, the Survival falls from 53% to 52%.

Going from `CN(CCN(C)Cc1cn(CCOCCOCCOc2ccc(-c3cc(=O)c4cc(F)ccc4o3)cc2)nn1)Cc1cn(CCOCCOCCOc2ccc(-c3cc(=O)c4cc(F)ccc4o3)cc2)nn1` to `Cc1ccc2oc(-c3ccc(OCCOCCOCCn4cc(CN(C)CCN(C)Cc5cn(CCOCCOCCOc6ccc(-c7cc(=O)c8cc(C)ccc8o7)cc6)nn5)nn4)cc3)cc(=O)c2c1`, the Survival falls from 79% to 76%.

First: O=c1cc(-c2ccccc2)oc2cc(OCCOCCn3cc(-c4ccc(-c5cn(CCOCCOc6ccc7oc(-c8ccccc8)cc(=O)c7c6)nn5)cc4)nn3)ccc12
Second: O=c1cc(-c2ccccc2)oc2cc(OCCOCCOCCn3cc(-c4cccc(-c5cn(CCOCCOCCOc6ccc7c(=O)cc(-c8ccccc8)oc7c6)nn5)c4)nn3)ccc12
The Survival of the first is higher: 79% for the first, 74% for the second.

First: COc1cccc(COc2c(-c3ccc(OCCOCCn4cc(CCCOc5ccc6c(=O)cc(-c7ccccc7)oc6c5)nn4)cc3)oc3ccccc3c2=O)c1
Second: COCOc1cc(OCc2ccccc2)c2c(=O)cc(-c3ccc(OCCCc4cn(CCOCCOCCOc5ccc(-c6cc(=O)c7ccccc7o6)cc5)nn4)cc3)oc2c1
The Survival of the first is higher: 78% for the first, 66% for the second.

Compared with `O=c1c(OCc2ccccc2)c(-c2ccc(OCCOCCOCCn3cc(-c4cccc(-c5cn(CCOCCOCCOc6ccc(-c7oc8ccccc8c(=O)c7OCc7ccccc7)cc6)nn5)c4)nn3)cc2)oc2ccccc12`, `O=c1c(OCc2ccccc2)c(-c2ccc(OCCOCCn3cc(-c4cccc(-c5cn(CCOCCOc6ccc(-c7oc8ccccc8c(=O)c7OCc7ccccc7)cc6)nn5)c4)nn3)cc2)oc2ccccc12` is higher in Survival: 80% for the first, 87% for the second.

First: Cc1ccc(O)c(C(=O)/C=C/c2ccc(OCCCCc3cn(CCOCCOc4cccc(-c5oc6ccccc6c(=O)c5OCc5ccccc5)c4)nn3)cc2)c1
Second: Cc1ccc(O)c(C(=O)/C=C/c2ccc(OCCCCc3cn(CCOCCOCCOc4ccc(-c5oc6ccccc6c(=O)c5OCc5ccccc5)cc4)nn3)cc2)c1
The Survival of the first is higher: 78% for the first, 76% for the second.

First: O=c1[nH]c(-c2ccc(OCCCc3cn(CCOc4cccc5c(=O)cc(-c6ccccc6)oc45)nn3)cc2)nc2ccccc12
Second: O=c1cc(-c2ccccc2)oc2cc(OCCOCCOCCn3cc(CNc4ccccc4)nn3)ccc12
The Survival of the first is lower: 67% for the first, 90% for the second.

Compared with `CCc1ccc(O)c(C(=O)/C=C/c2ccc(OCCCCc3cn(CCOCCOc4ccc(-c5oc6ccccc6c(=O)c5OCc5ccccc5)cc4)nn3)cc2)c1`, `CN(CCN(C)Cc1cn(CCOCCOc2cccc(-c3oc4ccccc4c(=O)c3OCc3ccccc3)c2)nn1)Cc1cn(CCOCCOc2cccc(-c3oc4ccccc4c(=O)c3OCc3ccccc3)c2)nn1` is higher in Survival: 69% for the first, 83% for the second.

Compared with `[N-]=[N+]=NCCOCCOc1ccc(-c2cc(=O)c3ccccc3o2)cc1`, `C#CCCCCOc1ccc(/C=C/C(=O)c2ccc(F)cc2O)cc1` is higher in Survival: 78% for the first, 99% for the second.

Going from `O=c1cc(-c2ccccc2)oc2cc(OCCOCCOCCn3cc(CN4CCN(Cc5cn(CCOCCOCCOc6ccc7c(=O)cc(-c8ccccc8)oc7c6)nn5)CC4)nn3)ccc12` to `O=c1cc(-c2ccc(OCCOCCOCCn3cc(CN(Cc4cn(CCOCCOCCOc5ccc(-c6cc(=O)c7ccccc7o6)cc5)nn4)Cc4cn(CCOCCOCCOc5ccc(-c6cc(=O)c7ccccc7o6)cc5)nn4)nn3)cc2)oc2ccccc12`, the Survival falls from 89% to 77%.

`Cc1ccc2oc(-c3ccc(OCCOCCOCCn4cc(CN(Cc5cn(CCOCCOCCOc6ccc(-c7cc(=O)c8cc(C)ccc8o7)cc6)nn5)Cc5cn(CCOCCOCCOc6ccc(-c7cc(=O)c8cc(C)ccc8o7)cc6)nn5)nn4)cc3)cc(=O)c2c1` gave a Survival of 71%.
